Assay results taken from publication PMC2118398 (The Journal of Experimental Medicine, 2006).
Each block holds one compound with its values, some of them ahead of it.

Assays:
[1] = target: CXCR7 (SDF-1 binding site on MCF-7 cells) (Homo sapiens, UniProt P25106); test: Radioligand
CXCR4 (CEM-NKr cells) = CXCR4 (CEM-NKr cells) (Homo sapiens, UniProt P61073); test: 125I SDF-1 competition binding to CEM-NKr cells
How it was run: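 Whole CEM-NKr cells were incubated with 125I SDF-1 in the presence of unlabeled SDF-1α, a CXCR4 antagonist, or a CXCR7 antagonist as competitors. Cell-bound radioactivity was counted in a γ counter.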

CEM-NKr cells [2] = test: Cell migration of CEM-NKr cells; format: cell-based, human; details: unpublished data
How it was run: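 Cells in chemotaxis buffer (HBSS with Ca2+, Mg2+, 0.1% BSA) were placed above a 3 or 5 μm pore filter, sized to the cells, with chemokine in the lower chamber. After 90 min at 37°C, filters were removed, CyQuant was added to the lower chamber, and migrated cells were read at 540 nm.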

CEM-NKr cells [3] = test: Calcium mobilization in CEM-NKr cells; format: cell-based, human; details: unpublished data
How it was run: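 Cells were loaded with the ratiometric intracellular dye Indo-1, and the calcium response was recorded on addition of SDF-1α.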

[4] = tested on: human lung carcinoma A549; test: A549 human lung carcinoma xenograft model; format: in vivo, mouse; details: 2 mg/kg intraperitoneally every 2 d; vs vehicle control, P < 0.005
[5] = target: CXCR7 on human cervical carcinoma HeLa cells (Homo sapiens, UniProt P25106); test: 125I SDF-1 binding profile on HeLa cells; details: Fig. 3 B; 100 nM chemokine, 10 μM small molecules
Sequence of CXCR7 on human cervical carcinoma HeLa cells (P25106 whole entry): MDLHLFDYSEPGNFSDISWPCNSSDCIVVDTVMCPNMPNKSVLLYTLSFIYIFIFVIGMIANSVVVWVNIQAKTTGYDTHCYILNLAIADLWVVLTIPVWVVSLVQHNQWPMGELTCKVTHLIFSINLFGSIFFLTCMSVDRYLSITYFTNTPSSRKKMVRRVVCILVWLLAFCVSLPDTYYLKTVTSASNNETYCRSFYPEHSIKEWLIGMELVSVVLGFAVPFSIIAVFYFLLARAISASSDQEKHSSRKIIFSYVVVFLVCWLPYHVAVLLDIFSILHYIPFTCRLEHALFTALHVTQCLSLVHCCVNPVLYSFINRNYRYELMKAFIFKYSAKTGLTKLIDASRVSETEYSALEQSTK
How it was run: (§1)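 Intact cells bound 125I SDF-1 with or without 100 nM unlabelled chemokine, 10 μM CXCR7 antagonist or 10 μM CXCR4 antagonist. Cell-bound radioactivity was counted in a γ counter. CXCR7 binding was taken as binding displaced by unlabelled ligand or the CXCR7 antagonist but not by the CXCR4 antagonist.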

MCF-7 cells [6] = test: Cell migration of MCF-7 cells; format: cell-based, human; details: agonist response
How it was run: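 Cells in HBSS with Ca2+, Mg2+ and 0.1% BSA were placed above a filter (3 or 5 μm pores, chosen by cell size) in a 96-well microchamber, with chemokine below. After 90 min at 37°C in humidified air, the filter was removed. Cells in the lower chamber were quantified with CyQuant fluorescence at 540 nm.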

[7] = target: CXCR7 on mouse B cell lymphoma BCL1 (Mus musculus, UniProt P56485); test: 125I SDF-1 binding profile on BCL1 cells; details: Fig. 3 B; 100 nM chemokine, 10 μM small molecules
Sequence of CXCR7 on mouse B cell lymphoma BCL1 (P56485 whole entry): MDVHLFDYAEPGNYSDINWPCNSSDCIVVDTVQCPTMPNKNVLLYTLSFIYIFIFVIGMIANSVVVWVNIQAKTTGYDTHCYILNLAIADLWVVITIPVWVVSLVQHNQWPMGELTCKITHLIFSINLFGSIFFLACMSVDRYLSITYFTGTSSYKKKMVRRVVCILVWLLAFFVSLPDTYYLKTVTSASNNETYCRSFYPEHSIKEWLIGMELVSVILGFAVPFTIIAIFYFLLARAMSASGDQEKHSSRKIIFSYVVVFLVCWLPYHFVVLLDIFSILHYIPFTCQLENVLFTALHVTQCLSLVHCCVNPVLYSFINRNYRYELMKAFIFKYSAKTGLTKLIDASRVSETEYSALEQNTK
How it was run: as §1

human CXCR7 (RDC1) = human CXCR7 (RDC1) (Homo sapiens, UniProt P25106); test: Radioligand; format: binding
Sequence of human CXCR7 (RDC1) (P25106 whole entry): as the sequence (P25106 whole entry) above

MCF-7 cells [8] = test: Calcium mobilization in MCF-7 cells; format: cell-based, human; details: agonist response
How it was run: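 Cells were loaded with the ratiometric dye Indo-1 and stimulated with 10 nM SDF-1α. The intracellular calcium trace was recorded around ligand addition. The analysis was reproduced in at least 10 independent studies.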

[9] = target: CXCR7 (SDF-1 binding site on fetal liver cells) (Mus musculus, UniProt P56485); details: 125I SDF-1
Sequence of CXCR7 (SDF-1 binding site on fetal liver cells) (P56485 whole entry): as the sequence (P56485 whole entry) above

Sequence of CXCR7 (SDF-1 binding site on MCF-7 cells) (P25106 whole entry): as the sequence (P25106 whole entry) above
Sequence of CXCR4 (CEM-NKr cells) (P61073 whole entry): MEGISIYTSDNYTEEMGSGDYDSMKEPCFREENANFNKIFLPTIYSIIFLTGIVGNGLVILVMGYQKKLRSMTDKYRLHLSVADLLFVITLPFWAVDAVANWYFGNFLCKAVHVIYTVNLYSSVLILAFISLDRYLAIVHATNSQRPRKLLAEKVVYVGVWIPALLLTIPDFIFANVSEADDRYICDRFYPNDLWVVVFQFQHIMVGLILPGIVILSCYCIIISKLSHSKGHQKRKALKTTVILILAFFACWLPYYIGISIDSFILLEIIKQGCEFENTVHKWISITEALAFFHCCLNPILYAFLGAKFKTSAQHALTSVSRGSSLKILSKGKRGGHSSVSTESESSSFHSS

Compound: c1cc(CN2CCCNCCNCCCNCC2)ccc1CN1CCCNCCNCCCNCC1 [AMD3100]
inhibition of 125I SDF-1 binding to MCF-7 cells (in words) [1]: not to MCF-7 cells | inhibition of 125I SDF-1 binding to CEM-NKr cells (in words) (CXCR4 (CEM-NKr cells)): inhibited binding | inhibition of SDF-1-induced cell migration of CEM-NKr cells (CEM-NKr cells [2]): inhibited all functions | inhibition of SDF-1-induced calcium mobilization in CEM-NKr cells (CEM-NKr cells [3]): inhibited all functions

Compound: N[C@@H](Cc1ccc(N(CCCl)CCCl)cc1)C(=O)O [Melphalan]
tumor volume at 49 d, A549 model (positive control) [4]: reduced tumor volume

Compound: IP10: chemokine IP10 (CXCL10), thought to bind only CXCR3
inhibition of 125I I-TAC binding to MCF-7 cells (in words) [1]: no inhibitory effect | inhibition of 125I SDF-1 binding to MCF-7 cells (in words) [1]: no inhibitory effect

More lines, main results first:

inhibition of 125I I-TAC binding to MCF-7 cells (in words) [1]: no inhibitory effect | inhibition of 125I SDF-1 binding to MCF-7 cells (in words) [1]: no inhibitory effect
Compound: Mig: chemokine Mig (CXCL9), thought to bind only CXCR3

inhibition of 125I SDF-1 binding to HeLa cells [5]: inhibited | inhibition of 125I SDF-1 binding to MCF-7 cells (in words) [1]: strongly displaced | inhibition of 125I SDF-1 binding to BCL1 cells [7]: inhibited | inhibition of 125I SDF-1 binding to RDC1 (CXCR7) transfectants (in words) (human CXCR7 (RDC1)): blocked | inhibition of the SDF-1 binding site of E13 embryos of CXCR4-/- mice [9]: inhibited
Compound: I-TAC: CXC chemokine interferon-inducible T cell α chemoattractant, also known as CXCL11
chemokine-induced migration of MCF-7 cells (MCF-7 cells [6]): failed to induce | chemokine-induced calcium mobilization in MCF-7 cells (MCF-7 cells [8]): failed to induce
